Compound activity (PubChem)
Most compounds without a hit are left out; they make up all but 2.3% or so of the library.
TRPC6 activator – mouse TRPC6 channel activators, primary screen, cell-based, HEK293, membrane potential dye; Short transient receptor potential channel 6 (Mus musculus), Q61143; HEK293-TRPC6 membrane potential dye fluorescence; hits give high values; B-score at 10 µM; actives 0.13% (n = 310,000); AID 2550, 2010;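 active = B-score of the integrated fluorescence ratio above library mean plus 3 SD, and starting fluorescence ratio within library mean plus 5 SD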;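 also: higher score means more depolarization so channel activation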
TRPC4 potent – positive allosteric modulators of TRPC4, primary screen, cell-based, mouse TRPC4beta, HEK293 mu-opioid, Fluo-4 calcium. Short transient receptor potential channel 4 (Mus musculus), Q9QUQ5. DAMGO EC20, Fluo-4 Ca2+ flux; hits give high values. B-score at 10 µM. actives 0.42% (n = 310,000). AID 2227, 2009;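 active = B-score of calcium response area above 5 SD of library B-scores, with initial fluorescence ratio within 5 SD of library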
Target sequence (Q9QUQ5 whole entry, looked up): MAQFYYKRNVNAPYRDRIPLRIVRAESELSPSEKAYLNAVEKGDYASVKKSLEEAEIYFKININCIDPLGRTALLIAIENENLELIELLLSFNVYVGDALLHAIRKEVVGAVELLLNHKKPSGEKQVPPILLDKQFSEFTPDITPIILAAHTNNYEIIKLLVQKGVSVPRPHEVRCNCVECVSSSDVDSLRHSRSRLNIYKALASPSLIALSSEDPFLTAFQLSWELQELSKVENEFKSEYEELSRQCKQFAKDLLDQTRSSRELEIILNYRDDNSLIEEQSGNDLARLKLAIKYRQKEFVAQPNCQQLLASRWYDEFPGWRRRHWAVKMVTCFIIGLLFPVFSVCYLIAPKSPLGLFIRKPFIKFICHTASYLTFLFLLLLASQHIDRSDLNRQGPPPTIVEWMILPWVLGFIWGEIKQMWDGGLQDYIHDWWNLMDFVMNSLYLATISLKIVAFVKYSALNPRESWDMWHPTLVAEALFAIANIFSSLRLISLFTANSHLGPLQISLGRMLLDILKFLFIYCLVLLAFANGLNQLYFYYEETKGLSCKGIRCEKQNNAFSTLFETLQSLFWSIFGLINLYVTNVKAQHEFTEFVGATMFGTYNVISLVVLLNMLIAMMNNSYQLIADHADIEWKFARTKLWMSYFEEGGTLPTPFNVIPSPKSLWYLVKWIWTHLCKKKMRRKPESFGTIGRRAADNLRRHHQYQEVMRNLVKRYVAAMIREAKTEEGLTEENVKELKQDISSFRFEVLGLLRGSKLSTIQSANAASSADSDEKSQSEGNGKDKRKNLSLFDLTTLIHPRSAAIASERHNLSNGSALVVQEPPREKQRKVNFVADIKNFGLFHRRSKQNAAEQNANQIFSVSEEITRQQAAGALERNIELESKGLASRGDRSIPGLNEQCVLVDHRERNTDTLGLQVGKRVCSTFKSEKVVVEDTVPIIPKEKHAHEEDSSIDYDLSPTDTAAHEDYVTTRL
TRPC4 inh – inhibitors of mouse TRPC4 channel, primary screen, Fluo4 calcium, HEK293 TRPC4beta/mu-opioid cells. Short transient receptor potential channel 4 (Mus musculus), Q9QUQ5. DAMGO-evoked Fluo4 calcium flux; hits give low values. B-score at 10 µM. actives 0.39% (n = 300,000). AID 2247, 2010;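 active = B-score over 3 SD under the library average, no early fluorescence shift, positive overall ratio signal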
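Assay system – HEK293 line stably carrying TRPC4beta and mu-opioid receptor · Doses – single dose · Detection – Fluo4 calcium-dye fluorescence, kinetic read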
TRPC6 inhibitor – mouse TRPC6 channel inhibitors, primary screen, cell-based, HEK293, membrane potential dye | Short transient receptor potential channel 6 (Mus musculus), Q61143 | ACh-evoked depolarization; hits give low values | B-score at 10 µM | actives 1.1% (n = 310,000);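 active = B-score under library mean minus 3 SD, initial fluorescence not abnormally high, positive integrated signal ratio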;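 also: B-score derived from integrated fluorescence ratio over the kinetic read; more negative B-score means stronger inhibition of depolarization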
TRPC4 agonist – activators of mouse TRPC4 channel, primary screen, Fluo4 calcium, HEK293 TRPC4beta/mu-opioid cells; AID 2237, 2010; Short transient receptor potential channel 4 (Mus musculus), Q9QUQ5; Fluo4 calcium fluorescence; hits give high values; B-score at 10 µM; actives 0.49% (n = 310,000);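 active = B-score above 5 SD of library B-scores, and initial fluorescence ratio not above library mean plus 5 SD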;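 also: positive B-score marks a calcium rise read as TRPC4 activation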
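Incubation: 45 min room-temperature Fluo4 loading, 110 s read / System: HEK293 cells stably co-expressing mouse TRPC4beta and mu-opioid receptor / Signal: Fluo4 fluorescence, kinetic / Control set: buffer (low) and maximal DAMGO (high) / Measure: integrated baseline-normalised fluorescence ratio, converted to per-well B score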
Each line names hits and unclear results; the compound was inactive in the other large screens.

CCCCCCCOC(=O)C[N+](C)(C)CCOC1CC2CCC1(C)C2(C)C (centres undefined)	none
O=c1cc(-c2ccccc2Cl)oc2c(NS(=O)(=O)c3cc(Cl)cc(Cl)c3O)ccc(O)c12	TRPC4 agonist 120 (no result: TRPC4 inh)
CCN(CC)c1nc(N2CCOCC2)nc2ccccc12	TRPC4 inh -6
O=C(NCC(=O)N1CCCCCCC1)c1ccc(Br)o1	none
O=C(O)c1ccc(N/N=C/c2ccc(C(F)(F)F)cc2)cc1	TRPC4 inh -5
Cc1ccc(OCC(=O)Nc2ccc(S(=O)(=O)N3CCOCC3)cc2)c(Br)c1	none
CC(Sc1nc2sc3c(c2c(=O)n1-c1ccccc1)CCCC3)C(=O)O (centres undefined)	TRPC4 potent 17
O=c1c2ccccc2ncn1Cc1ccc2c(c1)OCO2	none
Cc1ccc(S(=O)(=O)Nc2ccc3c(c2)nc(CCN2CCCCC2)n3C)cc1	none
O/N=C/c1ccccc1Oc1ccc(Cl)cc1	TRPC4 inh -6
CCOC(=O)[C@@H]1CCN(Cc2ccccc2)C[C@H]1c1ccccc1	TRPC4 inh -7
O=C(Nc1ccc2c(c1)CCC2)c1cnc(Cl)c(Cl)c1	none
CCOc1ccccc1CN1CCNC(=O)C1CC(=O)NCCc1ccccn1 (centres undefined)	TRPC4 agonist 88
COc1cc(CNC(=O)c2ccc3oc(C(C)C)nc3c2)cc(OC)c1	none
S=C(NC1CCCC1)N1CCN(c2ncccn2)CC1	none
O=C(CCCCn1c(=O)[nH]c2ccccc2c1=O)NC1CCN(Cc2ccccc2)CC1	TRPC4 agonist 86
O=C(Nc1ccc(F)cc1)C(NC1CCCCC1)c1ccccc1 (centres undefined)	none
CCn1cc(CN2CCCC(C(=O)Nc3ccc(-c4cscn4)cc3)C2)cn1 (centres undefined)	none
O=C(NCc1ccc2c(c1)OCO2)c1ccc(NC(=O)C2CCCO2)cc1 (centres undefined)	none
O=C(c1ccc(CN2CCOCC2)cc1)N1CCN(c2ccccc2)CC1	TRPC4 inh -6
COc1ccccc1CN1C(=NC(=O)C2CCCCC2)SC2CS(=O)(=O)CC21 (centres undefined)	none
Cc1ccccc1NS(=O)(=O)c1ccc2[nH]cc(C(=O)NCCCN3CCOCC3)c(=O)c2c1	TRPC6 inhibitor -5.97 (no result: TRPC4 inh)
COc1ccc(/C=C/CN2CCCC(C(=O)c3ccc(OC)c(F)c3)C2)cc1 (centres undefined)	TRPC4 agonist 131
COc1ccc(NC(=O)C2CCCN2S(=O)(=O)c2ccc3c(c2)CC(C)N3C(C)=O)cc1OC (centres undefined)	none
COc1ccc(-c2cc(C(F)(F)F)nc(N3CCN(C)CC3)n2)cc1	TRPC4 potent 15
CN(C)CCNC(=O)c1sc2cccc(F)c2c1Cl	TRPC4 potent 11
COc1ccc(-c2nnc(-c3cc4c(ccc5ccccc54)oc3=O)o2)cc1	none
CCOC(=O)C1(CCOc2ccccc2)CCN(Cc2ccc(C)o2)CC1	TRPC4 inh -6
N#Cc1c(-c2cccs2)nc(SCc2ccc(Cl)cc2)[nH]c1=O	TRPC4 potent 15, TRPC4 inh -7
CN(CCc1ccccn1)C(=O)CC1C(=O)NCCN1Cc1ccc(-c2ccccc2)cc1 (centres undefined)	TRPC4 agonist 160
CCN1CCN(C(=O)C2CCN(c3nnc(C)c4c(C)n(-c5ccc(C)cc5)nc34)CC2)CC1	TRPC4 inh -5
Cc1ccccc1C1=NC(C(F)(F)F)(C(F)(F)F)c2c(n(C)c(=O)n(C)c2=O)N1	none
C(=N\c1nc2ccccc2[nH]1)/c1cccs1	TRPC4 agonist 54
O=C1c2cccc3c(O)ccc(c23)C(=O)N1c1ccc(Cl)cc1	none
Cc1ccc(OCC(=O)NC(=S)Nc2ccccn2)c(Br)c1	none
Cc1ccc2sc(N(CCCN(C)C)C(=O)CCS(=O)(=O)c3ccccc3)nc2c1C	none
CCOC(=O)C1=C(C)NC(=S)NC1c1ccc(OCC(=O)N2CCCCCC2)cc1 (centres undefined)	none
COc1cc(NC(=O)CSc2ncnc3sc4c(c23)CCC(C)C4)c(C(=O)O)cc1OC (centres undefined)	TRPC4 inh -6
CC(=O)N1CCN(Cc2nc(C(c3ccccc3)c3ccccc3)no2)CC1	none
COC(=O)[C@@]12CCCCN1[C@H](c1ccc(-c3cccc(Cl)c3)c(OC)c1)[C@H]1C(=O)N(C)C(=O)[C@H]12	TRPC4 potent 25
COc1ccc(N2CCN(C(CNC(=O)C(C)C)c3ccc4c(c3)OCO4)CC2)cc1 (centres undefined)	TRPC4 agonist 51
CO/N=C/c1ccc(N2CCN(C(=O)c3ccc(Cl)cc3Cl)CC2)c([N+](=O)[O-])c1	TRPC4 potent 12
COc1ccc(C2CC(=O)c3cnc(N4CCN(Cc5ccccc5)CC4)nc3C2)cc1 (centres undefined)	TRPC4 potent 19
O=C(CCCCn1c(=O)c2ccccc2n(Cc2ccccc2F)c1=O)NC1CCN(Cc2ccccc2)CC1	TRPC4 potent 12
CCOC(=O)C1(CCOC)CCN(C(C)CCc2ccc(OC)cc2)CC1 (centres undefined)	TRPC4 inh -7
CN(CCNC(=O)c1ccc(/C=N/O)nc1)Cc1ccccc1	TRPC4 potent 22
O=C(COc1cc2oc(=O)cc(-c3ccccc3)c2cc1Cl)NCCN1CCOCC1	none
Cc1ccc(CSC2=NCCN2S(=O)(=O)c2ccc(F)cc2)cc1	none
COc1cc(/C=C2\C(=O)ON=C2c2ccccc2)cc(Cl)c1O	TRPC4 inh -8
COc1ccc(C(=O)COc2ccc(F)cc2)c(O)c1	none
Cc1ccc(S(=O)(=O)NNC(=O)C(O)(c2ccccc2C)c2ccccc2C)cc1	none
COc1ccc(C(CNC(=O)Cc2cccs2)N(C)C)cc1 (centres undefined)	TRPC4 agonist 99
O=[N+]([O-])c1ccc(/C=N/Nc2nc(N3CCCCCC3)nc(N3CCCCCC3)n2)o1	TRPC4 potent 32
O=C(NC1CCCC1)c1cc(-c2cccc(Cl)c2)on1	none
Cc1cc(C)c(C)c(S(=O)(=O)NCc2ccco2)c1C	TRPC4 potent 26
c1ccc(-c2csc3ncnc(NCCN4CCOCC4)c23)cc1	none
CC(C)C(NC(=O)c1ccc(C(C)(C)C)cc1)C(=O)NCCc1ccccn1 (centres undefined)	none
CCN1CCN(CCc2nc3cc([N+](=O)[O-])ccc3n2C)CC1	none
CC(C)CN(C(=O)COc1ccc(Br)cc1C=O)C1CCS(=O)(=O)C1 (centres undefined)	none
CCn1c(NC2CCCCC2)nc2ccccc21	TRPC4 inh -6
CCn1c(N2CCN(CC(=O)Nc3cccc(C)c3C)CC2)nc2ccccc21	TRPC4 agonist 147
CCCCc1nnc(NC(=O)CSc2nc(O)c(Cc3ccccc3)c(=O)[nH]2)s1	none
NC(=O)C[n+]1cccc2ccccc21	none
COc1ccc(S(=O)(=O)Nc2ccccn2)cc1C(=O)Nc1ccccc1	none
CCOc1ccc2[nH]c(C)c(CN3CCOCC3)c(=O)c2c1	none
CCCn1c(=O)c(C(=O)NNC(=O)c2ccccc2Cl)c(O)c2ccccc21	TRPC4 agonist 48
Cc1c(Cl)ccc2sc(NC(=O)c3ccco3)nc12	none
COc1ccc(N2C(=O)CSC23C(=O)Nc2ccccc23)cc1 (centres undefined)	none
